Source: ChEMBL document CHEMBL2401612, “Design, synthesis and characterization of peptidomimetic conjugate of BODIPY targeting HER2 protein extracellular domain” (Eur J Med Chem, 2013)
Calls of active or inactive are those of the source. The rule behind the calls is not given here.

How the values were obtained:
[1] = tested on: SK-BR-3; test: Cellular uptake in human SKBR3 cells overexpressing HER2 at 0.4 uM after 48 hrs by lyso tracking-based confocal microscopic analysis; type: ADME, cell-based; settings: sk-br-3, 48 h
How it was run: (§1)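 SKBR-3 cells in chamber wells given 0.4 μM BODIPY conjugate at 37 °C for 24 or 48 h, PBS-washed and fixed in ice-cold methanol at −20 °C for 5 min. Membrane tracker (5 min) or Lyso tracker (30 min) in serum-free medium added at 37 °C. Mounted slides imaged by confocal microscopy at 40X under oil with argon and HeNe lasers to assess co-localization.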

[2] = tested on: SK-BR-3; test: Cellular uptake in human SKBR3 cells overexpressing HER2 at 1 to 10 uM by fluorescence plate reader analysis; type: ADME, cell-based; settings: sk-br-3, 10 µM, TDE = time-dependent effect
How it was run: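 Fluorescent BODIPY conjugate diluted in McCoy's medium to 1 and 10 μM and added to SKBR-3 cells (10,000/well, grown 24 h) at 37 °C. At 0, 12, 24, 36, 48 and 72 h, medium removed and cells washed twice with PBS. Cell-associated fluorescence read on a plate reader at 490/530 nm excitation/emission.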

[3] = Cellular uptake in human SKBR3 cells plasma membrane overexpressing HER2 at 0.4 uM after 24 hrs by membrane tracking-based confocal microscopic analysis; type: ADME, cell-based; settings: sk-br-3, 24 h; how it was run: as §1
[4] = biological target: Receptor tyrosine-protein kinase erbB-2 (Homo sapiens) (UniProt P04626); test: Binding affinity to HER2 extracellular domain in human SKBR3 cells assessed as inhibition of HER3 binding at 0.5 uM after 24 hrs by confocal microscopy-based proximity ligation assay; type: cell-based; settings: SK-BR-3
How it was run: (§2)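 SKBR-3 cells seeded at 5 × 10^4 per chamber well and grown 24 h at 37 °C, then treated 24 h. Cells fixed in ice-cold methanol at −20 °C and blocked in 5% BSA 1 h. Primary antibodies anti-HER2 (rabbit) and anti-HER3 (mouse), each 1:400, applied overnight at 4 °C. Duolink PLA probes, ligation and amplification at 37 °C, then confocal imaging of red heterodimer spots.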

[5] = biological target: Receptor tyrosine-protein kinase erbB-2 (Homo sapiens) (UniProt P04626); test: Inhibition of HER2 kinase domain phosphorylation in human BT474 cells at 0.4 uM by Western blot analysis; type: cell-based; settings: BT-474, TDE = time-dependent effect
How it was run: (§3)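 BT-474 cells (RPMI-1640) and SKBR-3 cells (McCoy's), each with 10% FBS and insulin, plated in triplicate flasks and treated after 24 h with 0.4 μM compound or left untreated at 37 °C, 5% CO2. Lysates made with protease and phosphatase inhibitors; 40 μg protein run on 10% SDS-PAGE. Blots probed with p-HER2 antibody (1:3000, 15 h, 4 °C), detected by ECL; total HER2 blotted with an anti-ECD antibody.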

[6] = biological target: Receptor tyrosine-protein kinase erbB-2 (Homo sapiens) (UniProt P04626); test: Inhibition of HER2 kinase domain phosphorylation in human BT474 cells at 0.4 uM after 18 hrs by Western blot analysis; type: cell-based; settings: BT-474; how it was run: as §3
[7] = biological target: Receptor tyrosine-protein kinase erbB-2 (Homo sapiens) (UniProt P04626); test: Binding affinity to HER2 extracellular domain in human SKBR3 cells assessed as inhibition of EGFR binding; type: cell-based; settings: SK-BR-3
[8] = biological target: Receptor tyrosine-protein kinase erbB-2 (Homo sapiens) (UniProt P04626); test: Inhibition of HER2 kinase domain phosphorylation in human SKBR3 cells at 0.4 uM after 18 hrs by Western blot analysis; type: cell-based; settings: SK-BR-3; how it was run: as §3
[9] = biological target: Receptor tyrosine-protein kinase erbB-2 (Homo sapiens) (UniProt P04626); test: Binding affinity to HER2 extracellular domain in human SKBR3 cells assessed as inhibition of HER3 binding at 0.8 uM after 24 hrs by confocal microscopy-based proximity ligation assay; type: cell-based; settings: SK-BR-3; how it was run: as §2
[10] = biological target: Receptor tyrosine-protein kinase erbB-2 (Homo sapiens) (UniProt P04626); test: Inhibition of HER2 kinase domain phosphorylation in human SKBR3 cells at 0.4 uM by Western blot analysis; type: cell-based; settings: SK-BR-3, TDE = time-dependent effect; how it was run: as §3

Chain of Receptor tyrosine-protein kinase erbB-2 (Homo sapiens) (P04626 whole entry, the tested form may be a part): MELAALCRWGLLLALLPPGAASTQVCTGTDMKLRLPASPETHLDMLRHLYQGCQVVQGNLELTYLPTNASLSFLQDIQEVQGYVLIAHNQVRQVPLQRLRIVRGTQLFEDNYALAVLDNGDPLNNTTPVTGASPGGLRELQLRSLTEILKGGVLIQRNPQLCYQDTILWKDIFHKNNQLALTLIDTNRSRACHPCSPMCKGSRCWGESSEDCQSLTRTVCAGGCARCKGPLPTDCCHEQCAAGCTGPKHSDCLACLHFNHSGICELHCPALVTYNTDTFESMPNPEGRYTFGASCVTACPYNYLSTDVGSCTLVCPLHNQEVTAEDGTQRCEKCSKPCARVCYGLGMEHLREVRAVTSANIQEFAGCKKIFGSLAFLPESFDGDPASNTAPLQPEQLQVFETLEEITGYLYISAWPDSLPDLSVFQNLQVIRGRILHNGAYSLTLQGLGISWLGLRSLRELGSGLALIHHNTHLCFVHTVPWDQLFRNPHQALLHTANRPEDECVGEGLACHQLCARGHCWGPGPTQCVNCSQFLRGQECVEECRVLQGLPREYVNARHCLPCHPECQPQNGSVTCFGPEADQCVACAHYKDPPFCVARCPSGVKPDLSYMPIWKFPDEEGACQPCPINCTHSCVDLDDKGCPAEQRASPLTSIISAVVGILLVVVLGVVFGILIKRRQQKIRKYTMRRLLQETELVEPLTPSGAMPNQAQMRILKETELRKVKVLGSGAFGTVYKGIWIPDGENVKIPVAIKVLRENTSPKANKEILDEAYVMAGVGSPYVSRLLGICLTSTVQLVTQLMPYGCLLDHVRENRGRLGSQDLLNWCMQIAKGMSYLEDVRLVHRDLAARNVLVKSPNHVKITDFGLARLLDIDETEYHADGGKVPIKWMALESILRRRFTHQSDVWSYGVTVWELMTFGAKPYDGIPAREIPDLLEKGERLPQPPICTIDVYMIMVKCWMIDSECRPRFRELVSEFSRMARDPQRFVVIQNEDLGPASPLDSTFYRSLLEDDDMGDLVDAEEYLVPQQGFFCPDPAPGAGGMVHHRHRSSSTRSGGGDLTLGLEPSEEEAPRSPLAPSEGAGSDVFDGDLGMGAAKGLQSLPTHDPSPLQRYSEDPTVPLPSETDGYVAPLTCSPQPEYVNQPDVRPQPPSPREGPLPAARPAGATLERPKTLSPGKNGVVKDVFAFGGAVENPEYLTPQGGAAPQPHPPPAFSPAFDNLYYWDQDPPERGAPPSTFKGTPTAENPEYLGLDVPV

In the case of `Cc1cc(C)n2c1C=C1C=CC(CCCCC(=O)N[C@@H](CCCNC(=N)N)C(=O)NC(CC(=O)N[C@@H](Cc3ccccc3)C(=O)O)c3cccc4ccccc34)=[N+]1[B-]2(F)F` (stereo not given in full), the Drug uptake [1] is reported as “Active”, the Drug uptake [2] is reported as “tde” and the Drug uptake [3] is reported as “Active”.
For `N=C(N)NCCC[C@H](N)C(=O)NC(CC(=O)N[C@@H](Cc1ccccc1)C(=O)O)c1cccc2ccccc12` (stereo not given in full), the inhibition [4] was “inactive”, the inhibition [5] was “tde” and the inhibition [6] was “Active”. The inhibition [7] was “Active”, the inhibition [8] was “Active” and the inhibition [9] was “Active”. For the same molecule, the inhibition [10] was “tde”.
